The record followed here is ChEMBL document CHEMBL1177752, “Trigoxyphins A-G: diterpenes from Trigonostemon xyphophylloides” (J Nat Prod, 2010).

Assay type in all cases: functional, cell-based
In one assay the test system is HL-60. Put plainly: Cytotoxicity against human HL60 cells after 72 hrs by MTT assay. The following applies: HL-60, 72 h. The method, boiled down: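 Cells plated in culture medium in 96-well plates, then treated in triplicate with graded compound concentrations for 72 h at 37 °C. MTT (5 mg/mL solution) added for 4 h, followed by 10% SDS/5% isobutanol/12 mM HCl solubilizer.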

The test system of a further assay is Bel-7402. Description: Cytotoxicity against human Bel7402 cells after 72 hrs by SRB assay. The conditions noted are these: Bel-7402, 72 h. Background: The SRB assay estimates cell density from bound dye.
The next assay deals with A549. Description: Cytotoxicity against human A549 cells after 72 hrs by SRB assay. The conditions noted are these: A549, 72 h.

pIC50: −log10 of the molar value.

By pIC50 is commonly meant −log10 of the IC50, conventionally taken in molar units. For the compound `COc1cccc2c1C(=O)c1c(O)c3c(c(O)c1C2=O)C[C@@](O)(C(=O)CO)C[C@@H]3O[C@H]1C[C@H](N)[C@H](O)[C@H](C)O1` [DOXORUBICIN], the pIC50 in the assay with HL-60 is 7.40; with Bel-7402, 6.92; in the assay with A549, 6.77. For `C=C(C)[C@@]12OC3(c4ccccc4)O[C@@H]1[C@@H]1[C@@H]4O[C@]4(C)[C@@H](O)[C@]4(O)C(=O)C(C)=C[C@H]4[C@@]1(O3)[C@H](C)[C@@H]2OC(=O)c1ccccc1` [TRIGOXYPHIN A] the same measures were 6.57, < 5.00 and 5.12. For `C=C(C)[C@@]12OC3(c4ccccc4)O[C@@H]1[C@@H]1[C@@H]4O[C@]4(C)[C@@H](O)[C@]4(O)C(=O)[C@@H](C)C[C@H]4[C@@]1(O3)[C@H](C)[C@@H]2OC(=O)c1ccccc1` [TRIGOXYPHIN B] the same measures were 6.31, < 5.00 and 5.31. `C=C(C)[C@@]12OC3(c4ccccc4)O[C@@H]1[C@@H]1[C@@H]4O[C@]4(C)[C@@H](OC(C)=O)[C@]4(O)C(=O)[C@@H](C)C[C@H]4[C@@]1(O3)[C@H](C)[C@@H]2OC(=O)c1ccccc1` [TRIGOXYPHIN C]: the pIC50 in the assay with Bel-7402 is < 5.00.

Consider `C=C(C)[C@@]1(O)[C@@H]2OC3(c4ccccc4)O[C@H]1[C@@H](C)[C@@]1(O3)[C@H]2[C@H](OC(C)=O)[C@](C)(OC(=O)c2ccccc2)[C@@H](OC(C)=O)[C@@]2(O)[C@H]1C[C@H](C)[C@@H]2OC(C)=O` [TRIGOXYPHIN D], for which, in the assay on Bel-7402, the pIC50 was < 5.00.

For the compound `C=C(C)[C@@]1(OC(C)=O)[C@@H]2OC3(c4ccccc4)O[C@H]1[C@@H](C)[C@@]1(O3)[C@H]2[C@H](OC(C)=O)[C@](C)(OC(=O)c2ccccc2)[C@@H](OC(C)=O)[C@@]2(O)[C@H]1C[C@H](C)[C@@H]2OC(C)=O` [TRIGOXYPHIN E], the pIC50 in the assay on Bel-7402 was < 5.00. The same measure, in the same setting: under `C=C(C)[C@@]12OC3(c4ccccc4)O[C@@H]1[C@@H]1[C@H](OC(C)=O)[C@@](C)(OC(=O)c4ccccc4)[C@@H](OC(C)=O)[C@@]4(O)[C@@H](C[C@H](C)[C@@H]4OC(C)=O)[C@@]1(O3)[C@H](C)[C@@H]2O` [TRIGOXYPHIN F] stands < 5.00.

Take `Cc1cc2c(cc1O)C1=CC(=O)[C@@H](O)C(C)(C)C1CC2=O` (some centres undefined) [TRIGOXYPHIN G]: the pIC50 with Bel-7402 is < 5.00.
